# In ChEMBL document CHEMBL3352206, “Discovery of substituted 4-aminoquinazolines as selective Toll-like receptor 4 ligands” (Bioorg Med Chem Lett, 2014):
# Calls of active or inactive are those of the source. No cut-off for these calls is given here.
# What was measured:
# [1] = target: Toll-like receptor 4 (Homo sapiens) (UniProt O00206); test: Activation of human TLR4 fransfectoma in HEK Blue cells at 0.5 uM relative to LPS; type: cell-based; conditions: HEK293
# How it was run: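 hTLR4 HEK Blue transfectoma cells incubated with compound at 0.5 μM for 20–22 h; SEAP read by QuantiBlue OD630. Values normalized to LPS (100 ng/mL) positive control set at 100.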
# HepG2 = test: Cytotoxicity against human HepG2 cells at 10 uM by MTT assay; type: functional
# How it was run: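 HepG2 viability by MTT at 10 μM compound; OD570–650 normalized to vehicle-treated cells in the same experiment.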
# PBMC [2] = test: Induction of IL-8 level in human PBMC at 0.5 uM by ELISA relative to LPS; type: functional
# How it was run: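 Primary human PBMC stimulated overnight with compound at 0.5 μM; IL-8 in supernatant by ELISA, normalized to LPS (100 ng/mL) set at 100.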
# [3] = target: T1, Toll-like receptor 4/MD-2 (Homo sapiens) (UniProt O00206+Q9Y6Y9); test: Activation of human TLR4/MD2 complex expressed in HEK293 Blue cells coexpressing CD14 assessed as SEAP secretion at 10 uM after 20 to 24 hrs by SEAPorter assay; type: cell-based
# BMDC [4] = test: Induction of IL-6 production in TLR4-deficient mouse BMDC at 10 uM by ELISA; type: functional
# How it was run: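 BMDC from wild-type and TLR4-deficient mice stimulated with compound at 10 μM; IL-6 in culture supernatant by ELISA.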
# [5] = target: Toll-like receptor 4 (Homo sapiens) (UniProt O00206); test: Activation of human TLR4 complex expressed in MD2-deficient HEK293 Blue cells coexpressing CD14 assessed as SEAP secretion at 10 uM after 20 to 24 hrs by SEAPorter assay; type: cell-based
# [6] = target: T1, Toll-like receptor 4/MD-2 (Homo sapiens); test: Activation of human TLR4/MD2 complex expressed in HEK293 Blue cells coexpressing CD14 assessed as SEAP secretion at 10 uM after 20 to 24 hrs by SEAPorter assay in presence of Rhodobacter sphaeroides LPS; type: cell-based
# How it was run: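 hTLR4/MD-2/CD14 transfectoma cells given 10 μM compound or 10 ng/mL LPS, with or without the TLR4 antagonist LPS-RS (Rhodobacter sphaeroides LPS; 12, 111, 1000 ng/mL). TLR4/NF-κB activation read as SEAP in supernatant. One-way ANOVA with Dunnett's test versus vehicle.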
# PBMC [7] = test: Induction of IL-8 expression in human PBMC by ELISA in presence of polymyxin B; type: functional, cell-based
# How it was run: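 Human PBMC incubated overnight with compound, alone or with polymyxin B (10 μg/mL); IL-8 in supernatant by ELISA. Mean ± SEM of triplicates, two independent experiments.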
# L929 = test: Induction of type 1 IFN release in mouse L929-ISRE cells assessed as luciferase release at 10 uM; type: functional, cell-based
# How it was run: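 Human PBMC incubated overnight with compound (10 μM), LPS (10 ng/mL) or vehicle; type I IFN in supernatant quantified as luciferase release from L929-ISRE reporter cells. Mean ± SEM of triplicates.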
# BMDC [8] = test: Induction of CD40 expression in wild type CD11c+ population of mouse BMDC; type: functional
# How it was run: (§1)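 BMDC from wild-type or Tlr4−/− mice treated with compound or vehicle (0.5% DMSO); stained for CD11c plus CD40, CD80 or CD86. Marker expression assessed by flow cytometry on gated CD11c+ cells.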
# BMDC [9] = test: Induction of CD80 expression in wild type CD11c+ population of mouse BMDC; type: functional; how it was run: as §1
# BMDC [10] = test: Induction of CD86 expression in wild type CD11c+ population of mouse BMDC; type: functional; how it was run: as §1
# BMDC [11] = test: Induction of CD40 expression in TLR4-deficient CD11c+ population of mouse BMDC; type: functional; how it was run: as §1
# BMDC [12] = test: Induction of CD80 expression in TLR4-deficient CD11c+ population of mouse BMDC; type: functional; how it was run: as §1
# BMDC [13] = test: Induction of CD86 expression in TLR4-deficient CD11c+ population of mouse BMDC; type: functional; how it was run: as §1
# PBMC [14] = test: Induction of CD80 expression in CD11c+ HLA-DR+ population of human PBMC; type: functional, cell-based
# How it was run: (§2)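 Human PBMC incubated overnight with compound at 5 μM; CD80 and CD83 measured by flow cytometry on gated CD11c+HLA-DR+ cells. Two independent experiments.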
# PBMC [15] = test: Induction of CD83 expression in CD11c+ HLA-DR+ population of human PBMC; type: functional, cell-based; how it was run: as §2
# [16] = target: T1, Toll-like receptor 4/MD-2 (Homo sapiens); test: Activation of human TLR4/MD2 complex in human THP1 cells assessed as induction of NFkappaB activation incubated for 18 hrs; type: cell-based; conditions: THP-1
# How it was run: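 CellSensor THP-1 or RAW264.7 cells carrying an NF-κB-driven FRET β-lactamase reporter; graded compound concentrations for 18 h. NF-κB activation normalized to LPS (5 ng/mL) and expressed as percent activation.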
# PBMC [17] = test: Induction of IL-8 level in human PBMC at < 1 uM by ELISA; type: functional, cell-based
# How it was run: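 Mouse BMDC or human PBMC stimulated overnight with graded compound concentrations; IL-6 (mouse) or IL-8 (human) in supernatant by ELISA. Mean ± SEM of triplicates, two independent experiments.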
# PBMC [18] = test: Cytotoxicity against human PBMC at 10 uM after 18 hrs incubation by MTT assay; type: cell-based
# How it was run: (§3)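 Human PBMC or mouse BMDC incubated 18 h with compound at 10 μM; viability by MTT assay, reported as percent.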
# [19] = Cytotoxicity against mouse BMDC at 10 uM after 18 hrs incubation by MTT assay; how it was run: as §3
# [20] = target: Toll-like receptor 4/MD-2/CD14 (Mus musculus) (UniProt Q9QUK6+Q9JHF9+P10810); test: Activation of mouse TLR4/MD2 complex in mouse RAW264.7 cells assessed as induction of NFkappaB activation incubated for 18 hrs
# [21] = target: T1, Toll-like receptor 4/MD-2 (Homo sapiens); test: Activation of human TLR4/MD2 complex expressed in HEK293 Blue cells assessed as SEAP secretion at 10 uM after 20 to 24 hrs by SEAPorter assay
# Sequence of Toll-like receptor 4 (Homo sapiens) (O00206 whole entry): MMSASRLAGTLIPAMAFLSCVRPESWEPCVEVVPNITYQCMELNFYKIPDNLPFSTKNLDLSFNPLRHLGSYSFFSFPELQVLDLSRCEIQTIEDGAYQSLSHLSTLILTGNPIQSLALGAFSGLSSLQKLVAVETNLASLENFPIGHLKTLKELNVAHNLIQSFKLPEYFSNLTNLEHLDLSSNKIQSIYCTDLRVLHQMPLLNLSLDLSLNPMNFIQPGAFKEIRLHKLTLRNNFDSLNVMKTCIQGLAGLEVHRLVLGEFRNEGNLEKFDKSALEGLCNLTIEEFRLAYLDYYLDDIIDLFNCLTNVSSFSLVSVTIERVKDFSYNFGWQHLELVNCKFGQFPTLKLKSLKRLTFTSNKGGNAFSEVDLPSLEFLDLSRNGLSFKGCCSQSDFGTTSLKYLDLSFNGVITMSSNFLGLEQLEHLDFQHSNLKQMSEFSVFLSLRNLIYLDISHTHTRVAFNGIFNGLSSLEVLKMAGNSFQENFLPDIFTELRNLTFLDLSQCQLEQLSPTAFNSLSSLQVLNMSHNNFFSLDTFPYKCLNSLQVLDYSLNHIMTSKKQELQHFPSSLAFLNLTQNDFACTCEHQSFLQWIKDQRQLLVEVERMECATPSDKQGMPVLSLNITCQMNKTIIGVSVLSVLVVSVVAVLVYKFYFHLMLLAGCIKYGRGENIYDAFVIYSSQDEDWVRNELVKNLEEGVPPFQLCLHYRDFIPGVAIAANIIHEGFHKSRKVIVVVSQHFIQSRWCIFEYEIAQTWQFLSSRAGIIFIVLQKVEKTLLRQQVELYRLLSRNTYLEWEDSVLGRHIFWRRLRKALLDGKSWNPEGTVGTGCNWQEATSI
Activity [1] [%],Compound,Activity (HepG2) [%],Activity (PBMC [2]) [%],further results
65.5,CCOC(=O)c1nc(Nc2cc(Oc3ccccc3I)cc([N+](=O)[O-])c2)c2ccccc2n1,93.8,,
67.8,CC(C)OC(=O)c1nc(Nc2cc(Oc3ccccc3Br)cc([N+](=O)[O-])c2)c2ccccc2n1,106.5,,
0.6,CCOC(=O)c1nc(Nc2cc(Oc3c(C)cccc3C)cc([N+](=O)[O-])c2)c2ccccc2n1,106.3,0,
1.6,O=C(O)c1nc(Nc2cc(Oc3ccccc3Br)cc([N+](=O)[O-])c2)c2ccccc2n1,96.3,0,
45.5,CCOC(=O)c1nc(Nc2cc(Oc3ccccc3C)cc([N+](=O)[O-])c2)c2ccccc2n1,96.7,,
0.4,COC(=O)c1nc(Nc2cc(Oc3ccccc3)cc([N+](=O)[O-])c2)c2ccccc2n1,116.4,0.2,
7.4,CC(C)OC(=O)c1nc(Nc2cc(Oc3ccccc3)cc([N+](=O)[O-])c2)c2ccccc2n1,65.6,2.1,
73.9,CCOC(=O)c1nc(Nc2cc(Oc3ccccc3Cl)cc([N+](=O)[O-])c2)c2ccccc2n1,107.4,,
1.1,Nc1cc(Nc2nc(C(=O)O)nc3ccccc23)cc(Oc2ccccc2)c1,105,0.3,
58.7,CCOC(=O)c1nc(Nc2cc(Oc3ccccc3C(F)(F)F)cc([N+](=O)[O-])c2)c2ccccc2n1,67.1,,
8.4,CC(C)CCOC(=O)c1nc(Nc2cc(Oc3ccccc3)cc([N+](=O)[O-])c2)c2ccccc2n1,63.4,2.2,
4.2,CCOC(=O)c1nc(Nc2cc(Oc3ccccc3CC)cc([N+](=O)[O-])c2)c2ccccc2n1,98.9,3.2,
0.6,CCOC(=O)c1nc(Nc2cc(N)cc(Oc3ccccc3)c2)c2ccccc2n1,106.1,0.3,
0.8,CCOC(=O)c1nc(Nc2cc(Oc3ccc4ccccc4c3)cc([N+](=O)[O-])c2)c2ccccc2n1,111.4,0,
0.5,CCOC(=O)c1nc(Nc2cc(Oc3ccc(C)cc3)cc([N+](=O)[O-])c2)c2ccccc2n1,108.8,0.4,
0,NC(=O)c1nc(Nc2cc(Oc3ccccc3)cc([N+](=O)[O-])c2)c2ccccc2n1,78.4,0.3,
14.5,CCOC(=O)c1nc(Nc2cc(Oc3cccc(C)c3)cc([N+](=O)[O-])c2)c2ccccc2n1,109.9,5.8,
0.6,O=C(O)c1nc(Nc2cc(Oc3ccccc3)cc([N+](=O)[O-])c2)c2ccccc2n1,84.5,0.5,
79,CCOC(=O)c1nc(Nc2cc(Oc3ccccc3Br)cc([N+](=O)[O-])c2)c2ccccc2n1,90.8,,
49.1,CCOC(=O)c1nc(Nc2cc(Oc3ccccc3)cc([N+](=O)[O-])c2)c2ccccc2n1,93.5,,Activity [3]: Active; Activity (BMDC [4]): inactive; Activity [5]: inactive; Activity [6]: inactive; Activity (PBMC [7]): Active; Activity (L929): Active; Activity (BMDC [8]): Active; Activity (BMDC [9]): Active; Activity (BMDC [10]): Active; Activity (BMDC [11]): inactive; Activity (BMDC [12]): inactive; Activity (BMDC [13]): inactive; Activity (PBMC [14]): Active; Activity (PBMC [15]): Active; Activity [16]: Active; Activity (PBMC [17]): Active; Activity (PBMC [18]): 112%; Activity [19]: 117%; Activity [20]: Active; Activity [21]: inactive
2.2,CCNC(=O)c1nc(Nc2cc(Oc3ccccc3)cc([N+](=O)[O-])c2)c2ccccc2n1,107.4,1.5,
